Bioassay records: PubChem BioAssay, several laboratories
This is a sample that favours compounds with a hit; in the whole collection about 2.7% have one here.
PP1 inh: counter-screen for PP5 inhibitors: inhibitors of human PP1-alpha | P62136 | purified PP1alpha, OMFP fluorescence | inhibition, % at 6.7 µM | 0.9% of 320,000 active;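 active = inhibition above the mean inhibition of all tested compounds plus 3 SD, computed separately for each screening campaign, cut at about 15% in these data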
Target sequence (P62136 whole entry, looked up): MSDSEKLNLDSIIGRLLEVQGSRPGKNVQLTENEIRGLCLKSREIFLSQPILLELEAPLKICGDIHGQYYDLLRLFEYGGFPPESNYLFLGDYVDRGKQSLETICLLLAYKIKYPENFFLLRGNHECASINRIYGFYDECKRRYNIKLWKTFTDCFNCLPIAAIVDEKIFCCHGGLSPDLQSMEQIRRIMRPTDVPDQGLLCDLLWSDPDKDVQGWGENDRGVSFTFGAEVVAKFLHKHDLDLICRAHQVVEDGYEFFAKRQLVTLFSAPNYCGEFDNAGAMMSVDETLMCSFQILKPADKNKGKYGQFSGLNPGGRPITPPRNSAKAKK
CSN inh: CSN deneddylation inhibition; Q92905; inhibition, % at 12.5 µM; 0.38% of 360,000 active; Purified CSN, SCF-Nedd8-OG deneddylation, fluorescence polarization;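 active = pattern-corrected inhibition above about 35%, with an unprinted fluorescence ratio check between 0.5 and 1.5, limit read from the data, passing the limit was not always enough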
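assay system = purified human Csn5 enzyme expressed in HEK293T cells | amount = 0.24 nM enzyme | buffer or medium = Tris/NaCl/DTT buffer, pH 7.5 | reagent = 10 nM SCFSkp2-Nedd8OG | compound = one concentration, 12.5 µM, 0.25% DMSO | times = 90 min reaction at room temperature | signal = FP | read-out basis = % inhibition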
NadD block: inhibitors of Staphylococcus aureus NadD; purified NadD enzyme, colorimetric absorbance read-out; inhibition, % at 20 µM; 0.78% of 360,000 active; AID 602399; in the data active = inhibition above about 26%
Rpn11 inh: inhibitors of human proteasome Rpn11. O00487. AID 588493. inhibition, % at 20 µM. 0.59% of 360,000 active. human 26S proteasome, Ub4-pepOG fluorescence polarization; 20S core pre-blocked with epoxomicin;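 active = inhibition at 20 µM, scaled to each plate's controls, above about 33%, limit read from the data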
HNF4A DNA FP: change in binding of human HNF4 alpha to DNA; activity change, % at 10 µM; P41235; HNF4a-FITC DNA binding, fluorescence polarization, 1 h; 0.3% of 360,000 active; in the data active = activity change above about 30%, passing the limit was not always enough
TPT1 inh: blocks Candida albicans tRNA 2'-phosphotransferase; inhibition, % at 5 µM; 0.81% of 300,000 active; recombinant caTPT1, FP RNA substrate dephosphorylation;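 active = inhibition above the mean of all tested compounds plus 3 SD, set per screening campaign, cut at about 24% in these data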
Of the large screens only hits and unclear results are named; the others gave an inactive call.

COc1cc(/C=N/NC(=O)C(Cc2c[nH]c3ccccc23)NC(=O)OCc2ccccc2)cc([N+](=O)[O-])c1O (centres undefined)	NadD block 42
CCN(Cc1ccccc1)C(=S)Nc1cc(C(=O)OC)ccc1C(=O)OC	HNF4A DNA FP 33.2
CCc1ccccc1NC(=O)CN1CCN(C(=O)CNC(=O)Cc2cccc3ccccc23)CC1	HNF4A DNA FP 34.0 (no result: TPT1 inh)
CC(C)c1ccccc1NC(=S)NN(Cc1ccccc1)c1ccccc1	none
Cc1nc([N+](=O)[O-])cn1CC(=O)c1ccc(F)cc1	HNF4A DNA FP 76.8
OC(c1cccc(Cl)c1)c1ncc(-c2ccc(C(F)(F)F)cc2)[nH]1 (centres undefined)	none (no result: PP1 inh, TPT1 inh)
Cc1cc2nc(-c3cccc(Br)c3)c(CC(C)(C)C)n2c(C)c1Br	CSN inh 131.8 (no result: PP1 inh, TPT1 inh)
COc1ccc(C(=O)C(C)OC(=O)c2nc3nccc(C)n3n2)cc1 (centres undefined)	none (no result: TPT1 inh)
O=C1c2ccc(-c3ccc(F)cc3OCc3ccccc3)cc2S(=O)(=O)c2cccc(C(=O)N3CCN(c4ncc(Br)cn4)CC3)c21	NadD block 58 (no result: PP1 inh, TPT1 inh)
COc1ccc(S(=O)(=O)NCc2cccnc2)cc1Br	HNF4A DNA FP 129.4
CC(=O)Oc1ccc(C(=O)Nc2cccc(C(=O)c3cccc(NC(=O)c4ccc(OC(C)=O)cc4)c3)c2)cc1	PP1 inh 15, CSN inh 108
Nc1nc(C(F)(F)F)cc(=O)[nH]1	none
Cc1ccc(-c2ccc(S(=O)(=O)Nc3cccnc3)cc2)cc1	PP1 inh 16.2
CCC(CC)C1=NN2C(=N)/C(=C/c3ccc(OC(=O)c4ccco4)cc3)C(=O)N=C2S1	none
Cc1ccc(O)c(C(=O)c2cc(C(=O)NCCc3ccccc3)c(=O)n(CCc3ccccc3)c2)c1	PP1 inh 17.3
COc1cc(/C=C2/C(=N)N3N=C(CC(=O)N4CCOCC4)SC3=NC2=O)ccc1OC(C)c1ccccc1 (centres undefined)	none
COc1ccc(C(=O)/C=C/c2cn(CN3CCN(C)CC3)c3ccccc23)cc1	none
C=C(c1ccccc1)c1ccc(N(C)C)cc1	none
CCOc1ccc(CCN2C(=S)N([C@@H](Cc3ccc(O)cc3)CN3CCC[C@@H]3CN3C(=S)NC[C@@H]3Cc3ccccc3)C[C@@H]2Cc2ccccc2)cc1	none (no result: PP1 inh, TPT1 inh)
CN(C)c1ccc(C=c2c3cc([N+](=O)[O-])ccc3n3c2cc(-c2ccccc2)[n+]3C)cc1	NadD block 48.1 (no result: PP1 inh, TPT1 inh)
O=C(Nc1c(F)cccc1F)c1ccc2c(c1)CCN2S(=O)(=O)c1ccccc1	none
CCC(C(=O)NCCc1ccc(S(N)(=O)=O)cc1)c1ccccc1 (centres undefined)	none
Oc1c(Br)cc(Br)cc1CNc1cccc2cccnc12	NadD block 57.2
CCOC(=O)N1CCN(C(=O)CCC(=O)c2ccc(OCC)cc2)CC1	none
Cc1nn(-c2ccccn2)c2c1C(c1ccccc1Cl)C1=C(N2)c2ccccc2C1=O (centres undefined)	none
O=C(c1ccco1)N1CCN(C(=O)C2CC(=O)N(c3ccc(Cl)cc3)C2)CC1 (centres undefined)	none
CC(=O)C1=C(C)N=c2s/c(=C/c3ccc4c(c3)OCO4)c(=O)n2C1c1ccc(N(C)C)cc1 (centres undefined)	CSN inh 42.0, HNF4A DNA FP 78.1 (not shown: PP1 inh, Rpn11 inh, TPT1 inh)
O=C(c1ccc(-c2ccc(Cl)cc2)o1)N1CCN(c2ccc([N+](=O)[O-])cc2Cl)CC1	PP1 inh 16
COc1cc(/C=C2\C(=N)N3N=C(S(C)(=O)=O)SC3=NC2=O)ccc1OS(=O)(=O)c1ccccc1	none (no result: CSN inh, NadD block, Rpn11 inh, HNF4A DNA FP)
COc1ccc(C)c2sc(=NC(=O)c3ccccc3)n(C)c12	none
COc1cc(NC(=O)c2sc3ncn(CC(=O)N4CCCC(C)C4)c(=O)c3c2C)cc(OC)c1OC (centres undefined)	PP1 inh 17
CC(C)c1ccc(S(=O)(=O)c2cn(Cc3ccc(F)cc3)c3cc4c(cc3c2=O)OCO4)cc1	none (no result: CSN inh, NadD block, Rpn11 inh, HNF4A DNA FP)
N=C1/C(=C\c2ccc(OC(=O)c3ccccc3Cl)cc2)C(=O)N=C2SC(N3CCOCC3)=NN12	NadD block 47.7
CCn1c(SCC(=O)Nc2ccc3c(c2)c2ccccc2n3CC)nnc1-c1ccco1	NadD block 62.8
CCOc1cc(/C=C(\C#N)c2nc3ccccc3[nH]2)ccc1OC(C)C(=O)O (centres undefined)	none
